SMARCA2 activ = SMARCA2 (BRM) function activators, primary screen, cell-based, luminescence, high throughput. MG213 cells, MMTV-luciferase reporter, dexamethasone, overnight. activation, % at 9.1 µM. hit rate 1% among 370,000. AID 652017, 2013; in the data active = activation above about 7.8%
Efflux pump inh = inhibitors of Candida efflux pumps in yeast, primary screen, S. cerevisiae, Nile Red, multiplex. S. cerevisiae Candida pump triplex. inhibition, % at 10 µM. hit rate 0.44% among 330,000. AID 485275, 2010;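 active = plate passing quality check with inhibition over a set limit, or well fluorescence over plate mean plus 4 SD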;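 also: Nile Red retained in pooled yeast measured as flow cytometry median fluorescence; higher means more Nile Red kept so more efflux inhibition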
Tb MetRS inh = T. brucei MetRS inhibitors, primary screen, biochemical, luminescence | AID 624268, 2012 | purified T. brucei MetRS, ATP depletion, Kinase-Glo luminescence | methionyl-tRNA synthetase (Trypanosoma brucei brucei) | hit rate 0.4% among 360,000 | inhibition, % at 11.9 µM;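 active = inhibition above a per-plate cutoff of the control wells' mean inhibition plus 3 SD, cut at about 5.5% in these data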
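Test system – parasite MetRS enzyme · Reagent – substrates ATP, L-methionine and bulk Escherichia coli tRNA · Doses – 11.9 µM compound single dose, 0.9% DMSO · Times – 15 min enzyme-compound preincubation, 2 h reaction, 10 min detection, 25 °C · Signal – Kinase-Glo luminescence, ATP depletion format · Controls – DMSO-only wells as low control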
AHR activator = AHR activators, primary screen, cell-based, luminescence, luciferase reporter, human; hit rate 2.5% among 320,000; activation, % at 5 µM; AHR-responsive luciferase reporter cells; in the data active = activation above about 47%
Target sequence (P35869 whole entry, looked up): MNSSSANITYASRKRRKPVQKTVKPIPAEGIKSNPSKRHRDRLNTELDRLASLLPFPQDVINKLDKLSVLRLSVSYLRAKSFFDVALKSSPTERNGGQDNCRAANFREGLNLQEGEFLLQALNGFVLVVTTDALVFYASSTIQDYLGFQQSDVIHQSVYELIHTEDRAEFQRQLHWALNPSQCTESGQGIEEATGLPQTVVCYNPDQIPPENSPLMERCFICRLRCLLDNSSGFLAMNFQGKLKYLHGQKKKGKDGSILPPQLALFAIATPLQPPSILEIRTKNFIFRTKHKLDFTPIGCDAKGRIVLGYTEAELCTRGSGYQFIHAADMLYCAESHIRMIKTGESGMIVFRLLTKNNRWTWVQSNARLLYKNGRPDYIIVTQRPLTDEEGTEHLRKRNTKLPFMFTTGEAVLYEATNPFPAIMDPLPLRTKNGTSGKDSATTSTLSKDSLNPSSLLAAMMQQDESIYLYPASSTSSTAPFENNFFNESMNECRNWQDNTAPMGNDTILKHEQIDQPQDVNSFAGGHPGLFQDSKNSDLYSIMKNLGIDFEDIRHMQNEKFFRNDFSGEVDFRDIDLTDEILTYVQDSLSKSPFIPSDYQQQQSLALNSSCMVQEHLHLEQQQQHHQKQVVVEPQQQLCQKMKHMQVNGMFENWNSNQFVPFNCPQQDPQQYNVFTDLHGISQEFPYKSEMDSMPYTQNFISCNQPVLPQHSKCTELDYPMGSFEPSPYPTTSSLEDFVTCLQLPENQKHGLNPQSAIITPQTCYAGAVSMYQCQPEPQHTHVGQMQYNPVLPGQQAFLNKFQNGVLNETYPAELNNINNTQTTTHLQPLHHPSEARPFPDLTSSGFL
TAG inh = inhibitors of triacylglycerol accumulation, primary screen, cell-based, uHTS, fluorescence, H9c2; AID 651582, 2012; inhibition, % at 12.5 µM; hit rate 0.66% among 230,000; H9c2 cells, Nile Red lipid (TAG) fluorescence; cells loaded with 200 µM oleic acid;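 active = pattern-corrected inhibition of lipid staining of at least 50% with the nuclear-stain viability signal not falling by more than 50%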
Cmpd fluor yeast = flagged as fluorescent in efflux inhibitor counter-screen. shares compounds with Efflux pump inh. S. cerevisiae AD/pABC3, compound fluorescence, flow cytometry. fluorescence ratio to DMSO, % at 10 µM. hit rate 4% among 1,700. AID 588517;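 active = fluorescence ratio to DMSO above its plate's cutoff, the plate mean ratio plus 5 SD, cut at about 210% in these data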;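 also: unstained yeast with no Nile Red so the signal is compound autofluorescence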
CaMdr1 efflux inh = inhibitors of Candida albicans Mdr1 efflux, confirmation, flow cytometry, singleplex, Cherry Pick1 set; shares compounds with Efflux pump inh; S. cerevisiae AD/CaMDR1, Nile Red efflux; inhibition, % at 10 µM; hit rate 1% among 1,700; AID 588518, 2011; in the data active = inhibition above about 26%;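 also: higher means more Nile Red retained so more efflux inhibition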
Cdr2 pump inh = inhibitors of Candida albicans Cdr2 efflux pump, confirmation, S. cerevisiae AD/CaCDR2, flow cytometry, cherry pick 1, singleplex; shares compounds with Efflux pump inh; Nile Red retention; Nile Red retention ratio vs DMSO, % at 10 µM; hit rate 4% among 1,700; AID 588520, 2011; in the data active = Nile Red retention ratio vs DMSO above about 190%;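 also: higher ratio means more blocking of Cdr2 efflux of the dye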
Cdr1 pump inh = inhibitors of Candida albicans Cdr1 efflux pump, confirmation, S. cerevisiae AD/CaCDR1, flow cytometry, cherry pick 1, singleplex; inhibition, % at 10 µM; AID 588522, 2011; hit rate 1% among 1,700; Nile Red efflux; shares compounds with Efflux pump inh;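 active = inhibition above the screen-wide mean plus twice its standard deviation, cut at about 32% in these data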
Large screens that a line does not name were inactive (follow-up assays come after a bar, where shown). A selection: hits, their analogues and other compounds. The true share with any hit is near 4.1%.

COC(=O)c1cc(OC)nc2c1c(=O)n(C)c(=O)n2C	Efflux pump inh 9.6 (no result: TAG inh) | Cmpd fluor yeast inactive | CaMdr1 efflux inh inactive | Cdr2 pump inh inactive | Cdr1 pump inh inactive
Cc1ccc2c(c1)N(C)/C(=C/c1cccc[n+]1C)S2	Efflux pump inh 1.2 (no result: TAG inh) | Cmpd fluor yeast inactive | CaMdr1 efflux inh inactive | Cdr2 pump inh inactive | Cdr1 pump inh inactive
COc1cc(NC(=O)c2cc(-c3ccccc3)nc3c2cnn3C(C)C)cc(OC)c1OC	Efflux pump inh 1.0 (no result: SMARCA2 activ) | Cmpd fluor yeast inactive | CaMdr1 efflux inh inactive | Cdr2 pump inh inactive | Cdr1 pump inh inactive
CCCCOc1ccc(NC2=NC3(CCCC3)N=C(N)N2)cc1	Efflux pump inh 0.6 | Cmpd fluor yeast inactive | CaMdr1 efflux inh inactive | Cdr2 pump inh inactive | Cdr1 pump inh inactive
CC1C=CC=CCCC=CC=CC=CC=CC(OC2O[C@H](C)[C@@H](O)[C@H](N)[C@@H]2O)CC(O)C(C(=O)O)C(O)CC(=O)CC(O)C(O)CCC(O)CC(O)CC(O)CC(=O)OC(C)C(C)C1O (stereo partly specified)	none (no result: Efflux pump inh, Tb MetRS inh, AHR activator, TAG inh)
Cc1[nH]c2ccccc2c1SCCN	none
O=C1OCC2=C1C(c1ccc(F)cc1)c1cc3c(cc1N2)OCO3 (stereo unspecified)	none (no result: Efflux pump inh, AHR activator)
O=C(CSc1nc2ccccc2n1Cc1ccccc1)NN=C/C=C/c1ccccc1	none (no result: Efflux pump inh, Tb MetRS inh, AHR activator, TAG inh)
Cc1ccc(C(=O)O/N=C(\N)c2ccc(Br)cc2)cc1C	none
CCC(=O)N1CCN(c2ccc(Cl)cc2NC(=O)c2ccc3c(c2)OCCO3)CC1	Efflux pump inh 0.8 | Cmpd fluor yeast inactive | CaMdr1 efflux inh inactive | Cdr2 pump inh inactive | Cdr1 pump inh inactive
CC(=O)c1sc2nc(-c3ccco3)ccc2c1N	none
COc1ccccc1N1CCN(CC(=O)Nc2ccc(-n3cnnn3)cc2)CC1	Efflux pump inh 0.9 | Cmpd fluor yeast inactive | CaMdr1 efflux inh inactive | Cdr2 pump inh inactive | Cdr1 pump inh inactive
CC(C)Cc1cc(CNC(=O)C2CCC(=O)N(Cc3cccc(C(F)(F)F)c3)C2)on1 (stereo unspecified)	Efflux pump inh 9.2 | Cmpd fluor yeast inactive | CaMdr1 efflux inh inactive | Cdr2 pump inh inactive | Cdr1 pump inh inactive
COc1ccc(NC(=O)CN(C)C(=O)/C=C/c2cn(-c3ccccc3)nc2-c2ccc(C)cc2)cc1	Efflux pump inh 0.5 | Cmpd fluor yeast inactive | CaMdr1 efflux inh inactive | Cdr2 pump inh inactive | Cdr1 pump inh inactive
Oc1[nH]c2ccccc2c1/C=N/N1CCCCC1	Efflux pump inh 6.7 (no result: TAG inh) | Cmpd fluor yeast inactive | CaMdr1 efflux inh inactive | Cdr2 pump inh inactive | Cdr1 pump inh inactive
Cc1ccc(C)c(NCCCCCCCC(=O)O)c1	none (no result: Efflux pump inh, AHR activator, TAG inh)
CCOC(=O)CS(=O)(=O)c1nc(-c2ccccc2)cc(C(F)(F)F)n1	none
CCOc1cc(CNc2ccc(N3CCOCC3)cc2)cc(Br)c1OCC	none (no result: TAG inh)
C[C@H]1CCCN1c1cccc2c1S(=O)(=O)N1CC[C@H](C1)O2	none (no result: Efflux pump inh, Tb MetRS inh, AHR activator, TAG inh)
CSc1cccc(NS(=O)(=O)c2cn(C)cn2)c1	Efflux pump inh 1.3 (no result: TAG inh) | Cmpd fluor yeast inactive | CaMdr1 efflux inh inactive | Cdr2 pump inh inactive | Cdr1 pump inh inactive
C[C@@H]1COc2cc(N3CCCC3)ccc2S(=O)(=O)N1C	none (no result: Efflux pump inh, Tb MetRS inh, AHR activator, TAG inh)
CCCc1nnc(NC(=O)COc2ccc3c(c2)OCO3)s1	Efflux pump inh 93.0 (no result: TAG inh) | Cmpd fluor yeast inactive | CaMdr1 efflux inh inactive | Cdr2 pump inh inactive | Cdr1 pump inh inactive
O=C(Cn1c2ccc(F)cc2c2nc3n(c(=O)c21)CCS3)Nc1ccccc1F	Efflux pump inh 0.4 (no result: SMARCA2 activ, Tb MetRS inh, TAG inh) | Cmpd fluor yeast 480.0 | CaMdr1 efflux inh inactive | Cdr2 pump inh inactive | Cdr1 pump inh inactive
CCCCCCCCCCCCN1CCSCCS1(=O)=O	none (no result: Efflux pump inh, Tb MetRS inh, AHR activator, TAG inh)
COc1ccc2c(c1)N(C)/C(=C/c1cccc[n+]1C)S2	Efflux pump inh 1.1 (no result: TAG inh) | Cmpd fluor yeast inactive | CaMdr1 efflux inh inactive | Cdr2 pump inh inactive | Cdr1 pump inh inactive
Nc1nc(NCC2CCCO2)nc(Nc2ccccc2)c1[N+](=O)[O-] (stereo unspecified)	none (no result: TAG inh)
CCCC(=O)Nc1ccc(C(=O)NNC(=O)c2cccs2)cc1	Efflux pump inh 11 (no result: SMARCA2 activ, TAG inh) | Cmpd fluor yeast inactive | CaMdr1 efflux inh inactive | Cdr2 pump inh inactive | Cdr1 pump inh inactive
O=C(COc1ccc(F)cc1)Nc1nnc(C2CC2)s1	none | Cmpd fluor yeast inactive | CaMdr1 efflux inh inactive | Cdr2 pump inh inactive | Cdr1 pump inh inactive
COC(=O)c1cc(OC)c(OC)cc1NC(=O)c1cc(-c2ccccc2)nc2ccccc12	none (no result: TAG inh) | Cmpd fluor yeast inactive | CaMdr1 efflux inh inactive | Cdr2 pump inh inactive | Cdr1 pump inh inactive
Cn1ccc2cc(OCc3ccccc3)ccc21	none (no result: Efflux pump inh, AHR activator)
Oc1ccccc1C=NN1CCCCCC1	none (no result: Efflux pump inh, AHR activator)
COc1cc2c(cc1OC)CN(c1nc(CN3CCOCC3)nc3sc4c(c13)CCC(C)C4)CC2 (stereo unspecified)	Efflux pump inh 98.3 (no result: TAG inh) | Cmpd fluor yeast inactive | CaMdr1 efflux inh inactive | Cdr2 pump inh inactive | Cdr1 pump inh 81.9
CCOC(=O)c1c(C)[nH]c(C)c1C(=O)COC(=O)/C=C/c1ccc(Cl)cc1	Efflux pump inh 8.3 (no result: TAG inh) | Cmpd fluor yeast inactive | CaMdr1 efflux inh inactive | Cdr2 pump inh inactive | Cdr1 pump inh inactive
CCOC(=O)c1[nH]c(C)c(C(=O)NCCC2=CCCCC2)c1C	none (no result: TAG inh)
